In article PMC10549240 (RSC Chemical Biology, 2023):

How the values were obtained:
Bio-PepK-StA [1] = format: binding; details: C-terminal truncation of Fluo-PepE, Fig. 3A
Procedure, shortened: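 Fluorescein-labelled PepE variants truncated at the C-terminus (50 nM in water) were mixed 1:1 with serial dilutions of biotin-PepK/streptavidin complex starting at 20 μM. No activation was used. Fluorescence polarization was measured after 30 min (485 nm excitation, 535 nm emission). The read-out was the Δpolarization relative to samples without biotinylated peptide/streptavidin.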

Bio-PepK-StA [2] = assay: Flupol binding assay after Bind&Bite reaction; details: covalently stabilized by Bind&Bite, Fig. 3B
Procedure, shortened: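 Equal volumes were mixed with serially diluted biotin-PepK/streptavidin complex starting at 20 μM. Fluorescence polarization was read after 30 min (ex 485/em 535 nm). The read-out was Δpolarization versus samples without biotinylated peptide/streptavidin.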

Env(wt) = assay: Bind&Bite reaction with Env; design: species or system HIV-1; details: DMEM with 10% FCS
Procedure, shortened: (§1)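 Env trimers (wild-type or C-terminal G4S-PepK fusion) were expressed in FreeStyle 293-F cells and lectin-purified. Biotinylated PepE was either activated in situ (7.1 μM with 71 μM EDC and 177.5 μM NHS, 30 min RT) or used as pre-activated, HPLC-purified NHS ester. It was added 1:10 to Env at 71 nM final in DMEM/10% FCS, giving final peptide 710, 71, 7.1 or 0.71 nM. Mixtures were incubated 30 min RT, run on reducing 10% SDS-PAGE, and blotted. Blots were probed with streptavidin-HRP or goat anti-gp120/anti-goat HRP, with ECL detection.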

Env-PepK = assay: Bind&Bite reaction with Env-PepK in DMEM/10% FCS, SDS-PAGE and Western Blot; design: species or system HIV-1; details: Env-PepK 71 nM in DMEM with 10% FCS; 30 min RT; streptavidin-HRP blot
Procedure, shortened: as §1

Substance	affinity of the non-covalent interaction with full-length PepK (Bio-PepK-StA [1])	further results
Fluo-Aoa-EIAALEREIAALEREIAAL-NH2 [PepE(-2C)]	very similar to full-length PepE	–
Fluo-Aoa-EIAALEREIAALERE-NH2 [PepE(-6C)]	complete loss of binding	–
Fluo-Aoa-EIAALEREIAALER-NH2 [PepE(-7C)]	complete loss of binding	concentrations at which the peptide binds to full-length PepK (Bio-PepK-StA [2]): submicromolar
Ac-EIAALEREIAALEREIAALER-Aoa-Aoa-Lys(Bio)-NH2 [PepE-Bio]	–	off-target reaction with other components of the medium, in situ activated (Env(wt); in situ activated (EDC/NHS), Fig. 4C): considerable off-target reaction; off-target reactions, pre-activated, purified (Env(wt); pre-activated, purified PepE-Bio, Fig. 4D): largely eliminated; reaction with the PepK tag of Env-PepK (Env-PepK): selective reaction
Fluo-Aoa-EIAALEREIAALEREIAALE-NH2 [PepE(-1C)]	very similar to full-length PepE	–
